For orientation: IC50 means the point on the concentration scale where inhibition reaches its midpoint.

Among the data in ChEMBL document CHEMBL4261567, “Phenylethynyl-substituted Heterocycles Inhibit Cyclin D1 and Induce the Expression of Cyclin-dependent Kinase Inhibitor p21Wif1/Cip1 in Colorectal Cancer Cells” (Medchemcomm, 2018) are Activity, inhibition and IC50 values, retold here.

Activity calls are given as the source filed them. The calls are words filed in the database; no cut-off is given here.

The target in series [1] is S-adenosylmethionine synthase isoform type-2 (Homo sapiens) (UniProt P31153). Briefly: Binding affinity to GST-tagged MAT2A (unknown origin) expressed in Escherichia coli BL21 by Western blot based pull down assay. Summed up:
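Recombinant MAT2A was incubated with or without the biotinylated probe, and the complex was captured on streptavidin beads. Bound protein was eluted with 2.5 mM D-(+)-biotin, run on 10% SDS-PAGE, and detected by western blot with an anti-MAT2A antibody.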

Series [2] concerns HT-29. Briefly: cells. The note with it: Homo sapiens, HT-29, 96 h, read-out: INH.
Series [3] in a line: Cytotoxicity against human HEL299 cells assessed as inhibition of cell proliferation at 10 uM after 4 days by Vi-Cell cell viability analyzer based method relative to control. The arrangement: species or system HEL 299. Summed up:
(§1)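 Cells (colon LS174T, HT-29, Caco2; lung epithelial BEAS-2B; fibroblast HEL 299) were kept in RPMI or DMEM with 5% or 10% FBS plus 1% penicillin/streptomycin. 3 × 10^4 cells per well were exposed to DMSO or compound. After 4 days, cell number and viability were counted on a Vi-Cell analyzer. Results are given as percent inhibition of proliferation at the stated concentration.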

Series [4] deals with Caco-2. As to the kind of experiment: Antiproliferative activity against human Caco2 cells assessed as inhibition of cell proliferation at 1 uM after 4 days by Vi-Cell cell viability analyzer based method relative to control. The format is functional. The conditions noted are these: Caco-2, 96 h. Summed up:
as §1

Series [5] concerns HT-29. Briefly: Antiproliferative activity against human HT-29 cells assessed as inhibition of cell proliferation at 1 uM after 4 days by Vi-Cell cell viability analyzer based method relative to control. The note with it: HT-29, 96 h. The format is functional. Summed up: as §1
Series [6] has as its system Caco-2. As to the kind of experiment: cells. The note with it: Homo sapiens, Caco-2, 96 h, read-out: INH.
The nature of series [7]: Cytotoxicity against human HEL299 cells assessed as inhibition of cell proliferation at 1 uM after 4 days by Vi-Cell cell viability analyzer based method relative to control. The arrangement: species or system HEL 299. Summed up:
as §1

Series [8] is described as follows: Cytotoxicity against human BEAS2B cells assessed as inhibition of cell proliferation at 1 uM after 4 days by Vi-Cell cell viability analyzer based method relative to control. The arrangement: species or system BEAS-2B. Summed up:
as §1

The subject of series [9] is LS174T. As to the kind of experiment: Antiproliferative activity against human LS174T cells assessed as inhibition of cell proliferation at 10 uM after 4 days by Vi-Cell cell viability analyzer based method relative to control. The series is classed as functional. The note with it: 96 h. The procedure, abridged:
as §1

Series [10] concerns LS174T. As to the kind of experiment: Antiproliferative activity against human LS174T cells assessed as inhibition of cell proliferation at 1 uM after 4 days by Vi-Cell cell viability analyzer based method relative to control. The series is classed as functional. The conditions noted are these: 96 h. The procedure, abridged: as §1
A short description of series [11]: Cytotoxicity against human BEAS2B cells assessed as inhibition of cell proliferation at 10 uM after 4 days by Vi-Cell cell viability analyzer based method relative to control. The arrangement: species or system BEAS-2B. Summed up: as §1
In series [12] the test system is LS174T. As to the kind of experiment: Antiproliferative activity against human LS174T cells assessed as inhibition of cell proliferation after 4 days by Vi-Cell cell viability analyzer based method. The conditions noted are these: 96 h. The series is classed as functional. The procedure, abridged:
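LS174T cells in RPMI or DMEM with 5% or 10% FBS plus 1% penicillin/streptomycin were seeded at 3 × 10^4 cells per well. They were treated with DMSO or a range of compound concentrations, and cell number and viability were counted on a Vi-Cell analyzer after 4 days. IC50 was fitted from the dose-response curve.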

Series [13] addresses G1/S-specific cyclin-D1 (Homo sapiens) (UniProt P24385). Briefly: Inhibition of cyclin D1 in human LS174T cells assessed as reduction in protein level at 300 nM by Western blot analysis. The series is classed as cell-based. Summed up: (§2)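 LS174T cells were treated at 300 nM. Lysates were western blotted with antibodies to cyclin D1 and p21Wif1/Cip1, using β-tubulin as the loading control.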
For orientation: A western blot detects proteins with antibodies after separation by electrophoresis.

In series [14] the test system is LS174T. As to the kind of experiment: Antiproliferative activity against human LS174T cells assessed as inhibition of cell proliferation at 100 nM after 4 days by Vi-Cell cell viability analyzer based method relative to control. The series is classed as functional. The conditions noted are these: 96 h. Summed up: as §1
Series [15] has as its system LS174T. Briefly: Antiproliferative activity against human LS174T cells assessed as inhibition of cell proliferation at 30 nM after 4 days by Vi-Cell cell viability analyzer based method relative to control. The note with it: 96 h. The format is functional. Summed up:
as §1

Series [16] concerns the target G1/S-specific cyclin-D1 (Homo sapiens) (UniProt P24385). Briefly: Inhibition of cyclin D1 in human LS174T cells assessed as induction of p21 waf1/cip1 expression at 300 nM by Western blot analysis. The series is classed as cell-based. The procedure, abridged: as §2

Sequence of G1/S-specific cyclin-D1 (Homo sapiens) (P24385 whole entry): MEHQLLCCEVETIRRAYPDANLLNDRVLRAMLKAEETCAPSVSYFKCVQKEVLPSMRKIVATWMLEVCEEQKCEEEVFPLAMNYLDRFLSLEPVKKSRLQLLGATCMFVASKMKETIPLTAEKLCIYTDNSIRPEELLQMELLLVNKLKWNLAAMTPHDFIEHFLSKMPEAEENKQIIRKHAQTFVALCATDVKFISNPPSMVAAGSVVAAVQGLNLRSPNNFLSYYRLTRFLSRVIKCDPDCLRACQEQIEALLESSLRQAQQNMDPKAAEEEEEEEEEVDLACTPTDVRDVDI
Sequence of S-adenosylmethionine synthase isoform type-2 (Homo sapiens) (P31153 whole entry, looked up, canonical isoform): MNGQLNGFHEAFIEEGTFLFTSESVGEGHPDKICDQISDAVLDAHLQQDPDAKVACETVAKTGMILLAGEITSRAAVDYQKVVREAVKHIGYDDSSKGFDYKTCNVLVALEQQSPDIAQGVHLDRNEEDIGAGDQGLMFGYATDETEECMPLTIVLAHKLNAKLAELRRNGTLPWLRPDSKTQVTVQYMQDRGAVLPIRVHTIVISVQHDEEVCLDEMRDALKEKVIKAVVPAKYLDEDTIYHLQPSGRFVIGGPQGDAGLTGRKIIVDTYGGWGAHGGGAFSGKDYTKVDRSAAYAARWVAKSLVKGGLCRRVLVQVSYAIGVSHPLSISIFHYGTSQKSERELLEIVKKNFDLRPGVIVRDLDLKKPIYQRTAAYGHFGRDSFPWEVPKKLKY

For the compound `CN(CC(=O)NCCOCCOCCNC(=O)CCCC[C@@H]1SC[C@@H]2NC(=O)N[C@@H]21)c1ccc(C#Cc2c(F)cccc2F)c2ccccc12`, the outcome in series [1] was Active.
As to `O=c1[nH]cc(F)c(=O)[nH]1` [FLUOROURACIL], the inhibition at 10 µM was 82.9% in series [2], 60.2% in series [6] and 82.3% in series [9]. Further, the results for the inhibition at 96 h, 10 µM in series [3] and in series [11] were 64.6% and 57.5%, respectively. For the same compound, the results for the inhibition at 1 µM in series [4], in [5] and in series [10] were 37.7%, 11.6% and 6.5%, respectively. Besides, the inhibition at 96 h, 1 µM stood at 12.1% in series [7] and 4.5% in series [8].
On to `CNc1ncc(C#Cc2c(F)cccc2F)c2ccccc12`, for which the inhibition at 96 h, 10 µM in series [3] is 9.5%; in series [11] it was 19.2%. The inhibition at 1 µM came out at 58.3% in series [4], 76.8% in series [5] and 99.8% in [10]. For the same compound, the IC50 in [12] came out at 4.2 nM. For the same compound, the inhibition result in series [13] and in [16] was “Active” each time. Also, in [14], the inhibition at 0.1 µM was 99.5%. Further, the values for the inhibition at 96 h, 1 µM in [7] and in [8] were 6.3% and 5.8%, respectively. For the same compound, the inhibition at 10 µM in series [9] was 98.9%. The inhibition at 0.03 µM in series [15] was found to be 94.5%.
